In ChEMBL document CHEMBL1144245, “Discovery of 4-aryl-2-oxo-2H-chromenes as a new series of apoptosis inducers using a cell- and caspase-based high-throughput screening assay” (Bioorg Med Chem Lett, 2008):

How the values were obtained:
[1] = tested on: T47D; test: Induction of apoptosis in human T47D cells assessed as caspase 3 activation by HTS assay; assay type: functional, cell-based
[2] = tested on: SNU-398; test: Induction of apoptosis in human SNU398 cells assessed as caspase 3 activation by HTS assay; assay type: functional, cell-based
[3] = tested on: HCT-116; test: Induction of apoptosis in human HCT 116 cells assessed as caspase 3 activation by HTS assay; assay type: functional, cell-based
[4] = tested on: T47D; test: Growth inhibition of human T47D cells; assay type: functional
How it was run: (§1)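 Growth inhibition assay in T47D, HCT116 and SNU398 cells, run in 96-well format. GI50 reported as mean ± SEM of three or more experiments.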

[5] = tested on: SNU-398; test: Growth inhibition of human SNU398 cells; assay type: functional; how it was run: as §1
[6] = Growth inhibition of human HCT 116 cells; assay type: functional; how it was run: as §1

| Compound | EC50 [1] | EC50 [2] | EC50 [3] | GI50 [4] | GI50 [5] | GI50 [6] |
| --- | --- | --- | --- | --- | --- | --- |
| COc1cc(-c2c(C#N)c(=O)oc3c2ccc2cnccc23)cc(Br)c1OC | 3000 nM | 2500 nM | 4800 nM | – | – | – |
| COc1cc(-c2c(C#N)c(=O)oc3cc(N(C)C)ccc23)cc(Br)c1OC | 280 nM | 260 nM | 400 nM | 620 nM | 150 nM | 460 nM |
| COc1cccc(-c2c(C#N)c(=O)oc3cc(OC)ccc23)c1 | 53 nM | 29 nM | 59 nM | – | – | – |
| COc1cc(-c2c(C#N)c(=O)oc3c2ccc2c3ccn2C)cc2c1OCO2 | 27 nM | 17 nM | 27 nM | 25 nM | 7.9 nM | 26 nM |
| COc1cc(-c2c(C#N)c(=O)oc3c2ccc2c3ccn2C)cc(Br)c1OC | 13 nM | 6 nM | 10 nM | 0.7 nM | 0.3 nM | 0.9 nM |
| COc1cc(OC)cc(-c2c(C#N)c(=O)oc3cc(OC)ccc23)c1 | 17 nM | 15 nM | 18 nM | – | – | – |
| Cn1ccc2c3oc(=O)c(C#N)c(-c4cccc(Br)c4)c3ccc21 | 24 nM | 9.6 nM | 14 nM | – | – | – |
| Cn1ccc2c3oc(=O)c(C#N)c(-c4cccc([N+](=O)[O-])c4)c3ccc21 | 43 nM | 9.5 nM | 13 nM | – | – | – |

Continued, in another order:

| EC50 [1] | EC50 [2] | EC50 [3] | GI50 [4] | GI50 [5] | Compound | GI50 [6] |
| --- | --- | --- | --- | --- | --- | --- |
| 43 nM | 17 nM | 20 nM | – | – | COc1cccc(-c2c(C#N)c(=O)oc3c2ccc2c3ccn2C)c1 | – |
| 6900 nM | 5500 nM | 9400 nM | – | – | COc1cc(-c2c(C#N)c(=O)oc3cc(Cl)ccc23)cc(Br)c1OC | – |
| 42 nM | 26 nM | 41 nM | – | – | COc1ccc2c(-c3cc(Br)c(OC)c(OC)c3)c(C#N)c(=O)oc2c1 | – |
| 820 nM | 490 nM | 990 nM | 630 nM | 440 nM | COc1cc(-c2c(C#N)c(=O)oc3cc(N)ccc23)cc(Br)c1OC | 630 nM |
| 24 nM | 13 nM | 20 nM | – | – | COc1cc(OC)cc(-c2c(C#N)c(=O)oc3c2ccc2c3ccn2C)c1 | – |
| 19 nM | 14 nM | 16 nM | – | – | Cc1cncc(-c2c(C#N)c(=O)oc3c2ccc2c3ccn2C)c1 | – |
| 73 nM | – | – | – | – | COc1cc(C2C(C#N)=C(N)Oc3cc(N(C)C)ccc32)cc2c1OCO2 (stereo not given) | – |
